This note sets out measurements from ChEMBL document CHEMBL1124191, “Design of rat renin inhibitory peptides” (J Med Chem, 1988).

Each structure is given as a SMILES string. *1 amine or outer side, *2 acyl side, *3 side chain or, on linkers, in order; H or OH if unused. Where a SMILES comes first, the peptide text is derived from it. [ ]: non-standard residue; d: D form. Ahppa(3S,4S) = O=C(C[C@H](O)[C@H](Cc1ccccc1)N[*:1])[*:2]; Sta = CC(C)C[C@H](N)[C@@H](O)CC(=O)O; Cha = N[C@@H](CC1CCCCC1)C(=O)O; Tle = CC(C)(C)[C@H](N)C(=O)O

The first assay addresses T1, Renin (Rattus norvegicus, UniProt P08424).
T1 sequence (P08424 whole entry): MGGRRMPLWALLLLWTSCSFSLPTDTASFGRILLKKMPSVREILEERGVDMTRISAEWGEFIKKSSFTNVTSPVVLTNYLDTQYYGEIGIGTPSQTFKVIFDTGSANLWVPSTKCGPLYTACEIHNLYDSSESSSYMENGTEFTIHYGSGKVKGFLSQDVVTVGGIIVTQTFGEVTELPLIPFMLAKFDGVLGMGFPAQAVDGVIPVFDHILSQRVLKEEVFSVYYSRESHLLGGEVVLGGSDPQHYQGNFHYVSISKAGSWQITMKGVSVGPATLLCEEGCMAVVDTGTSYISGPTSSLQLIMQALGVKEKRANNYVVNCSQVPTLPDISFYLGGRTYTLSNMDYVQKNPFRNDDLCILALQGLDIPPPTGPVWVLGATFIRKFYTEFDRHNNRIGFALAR
Nature of the assay: Inhibitory activity against rat plasma renin in vitro. The assay is classed as cell-free. The method, boiled down: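 Pooled EDTA rat plasma with added PMSF 5 mM, 8-hydroxyquinoline 3 mM and extra EDTA 5 mM, at pH 7.4, mixed with serial 1:10 peptide dilutions (Tris/DMSO), split, and incubated 1 h at 37 and 0 °C.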
In turn, `CC(=O)N[C@@H](Cc1c[nH]cn1)C(=O)N1CCC[C@H]1C(=O)N[C@@H](Cc1ccccc1)C(=O)N[C@H](C(=O)N[C@@H](CC(C)C)[C@@H](O)CC(=O)N[C@@H](CC(C)C)C(=O)N[C@@H](Cc1ccccc1)C(N)=O)C(C)(C)C` (Ac-HPF[Tle][Sta]LF-NH2) showed an IC50 of 400 nM.

`CC(=O)N[C@@H](Cc1cnc[nH]1)C(=O)N1CCC[C@H]1C(=O)N[C@@H](Cc1ccccc1)C(=O)N[C@@H](Cc1cnc[nH]1)C(=O)N[C@@H](CC1CCCCC1)[C@@H](O)CC(=O)N[C@@H](CC(C)C)C(=O)N[C@@H](Cc1ccccc1)C(N)=O` gave a 50% inhibitory concentration (IC50) of 50 nM.

In the case of `CC(=O)N[C@@H](Cc1c[nH]cn1)C(=O)N1CCC[C@H]1C(=O)N[C@@H](Cc1ccccc1)C(=O)N[C@@H](Cc1c[nH]cn1)C(=O)N[C@@H](CC(C)C)[C@@H](O)CC(=O)N[C@@H](CC(C)C)C(=O)N[C@@H](CC1CCCCC1)C(N)=O` (Ac-HPFH[Sta]L[Cha]-NH2), it took 160 nM to reach half-maximal inhibition (IC50).

Regarding `CC(=O)N[C@@H](Cc1cnc[nH]1)C(=O)N1CCC[C@H]1C(=O)N[C@@H](Cc1ccccc1)C(=O)N[C@@H](Cc1cnc[nH]1)C(=O)N[C@@H](Cc1ccccc1)[C@@H](O)CC(=O)N[C@@H](CC(C)C)C(=O)N[C@@H](Cc1ccccc1)C(N)=O` (Ac-HPFH[Ahppa(3S,4S)]LF-NH2), the half-maximal inhibitory concentration (IC50) was determined as 150 nM.

As to `CC(C)[C@H](NC(=O)C[C@H](O)[C@H](Cc1ccccc1)NC(=O)[C@H](Cc1c[nH]cn1)NC(=O)[C@H](Cc1ccccc1)NC(=O)[C@@H]1CCCN1C(=O)[C@H](Cc1c[nH]cn1)NC(=O)[C@@H]1CCCN1)C(=O)N[C@@H](Cc1ccc(O)cc1)C(=O)N[C@@H](CCCCN)C(N)=O` (H-PHPFH[Ahppa(3S,4S)]VYK-NH2), it took 1300 nM to reach half-maximal inhibition (IC50).

Compound `CC(=O)N[C@@H](Cc1c[nH]cn1)C(=O)N1CCC[C@H]1C(=O)N[C@@H](CC(C)C)C(=O)N[C@@H](Cc1c[nH]cn1)C(=O)N[C@@H](CC(C)C)[C@@H](O)CC(=O)N[C@@H](CC(C)C)C(=O)N[C@@H](Cc1ccccc1)C(N)=O` displayed a half-maximal inhibitory concentration (IC50) of 9100 nM.

In the case of `CC[C@H](C)[C@H](NC(=O)C[C@H](O)[C@H](Cc1ccccc1)NC(=O)[C@H](Cc1c[nH]cn1)NC(=O)[C@H](Cc1ccccc1)NC(=O)[C@@H]1CCCN1C(=O)[C@H](Cc1c[nH]cn1)NC(=O)[C@@H]1CCCN1)C(=O)N[C@@H](Cc1ccccc1)C(N)=O` (H-PHPFH[Ahppa(3S,4S)]IF-NH2), the IC50 is 370 nM.

The subject of a further assay is Rattus norvegicus. The experiment in a line: Compound evaluated for decrease in mean arterial pressure at a minimal dose of 100 ug/kg in rats. The assay is classed as functional, Artery.
For `CC(=O)N[C@@H](Cc1c[nH]cn1)C(=O)N1CCC[C@H]1C(=O)N[C@@H](Cc1ccccc1)C(=O)N[C@@H](Cc1c[nH]cn1)C(=O)N[C@@H](CC(C)C)[C@@H](O)CC(=O)N[C@@H](CC(C)C)C(=O)N[C@@H](Cc1ccccc1)C(N)=O`, the Decrease amounted to 13.2%.

The target of the next assay is T2, Renin (Homo sapiens, UniProt P00797).
T2 sequence (P00797 whole entry): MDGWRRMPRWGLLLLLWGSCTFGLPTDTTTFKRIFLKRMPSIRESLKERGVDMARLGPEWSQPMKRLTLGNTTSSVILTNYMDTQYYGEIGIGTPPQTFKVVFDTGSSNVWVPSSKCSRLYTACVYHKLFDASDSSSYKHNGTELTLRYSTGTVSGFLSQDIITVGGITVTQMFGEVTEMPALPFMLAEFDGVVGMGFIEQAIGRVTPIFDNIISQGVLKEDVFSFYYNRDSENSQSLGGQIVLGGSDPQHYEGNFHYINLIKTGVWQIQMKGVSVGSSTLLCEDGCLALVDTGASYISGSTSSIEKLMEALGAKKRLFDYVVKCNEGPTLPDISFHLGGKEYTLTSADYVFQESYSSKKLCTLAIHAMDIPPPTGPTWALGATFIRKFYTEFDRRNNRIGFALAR
The experiment in a line: Compound was tested for its inhibitory activity against human plasma renin. The assay is classed as cell-free.
`CC(=O)N[C@@H](Cc1cnc[nH]1)C(=O)N1CCC[C@@H]1C(=O)N[C@@H](Cc1ccccc1)C(=O)N[C@H](C(=O)N[C@@H](CC(C)C)[C@@H](O)CC(=O)N[C@@H](CC(C)C)C(=O)N[C@@H](Cc1ccccc1)C(N)=O)C(C)C`: half-maximal inhibition (IC50) required 3.2 nM. In other words, the single-digit nanomolar range.

`CC(=O)N[C@@H](Cc1cnc[nH]1)C(=O)N1CCC[C@@H]1C(=O)N[C@@H](Cc1ccccc1)C(=O)N[C@@H](Cc1cnc[nH]1)C(=O)N[C@@H](CC(C)C)[C@@H](O)CC(=O)N[C@@H](CC(C)C)C(=O)N[C@@H](Cc1ccccc1)C(N)=O` showed an IC50 of 14 nM.

For the compound `CC(=O)N[C@@H](Cc1cnc[nH]1)C(=O)N1CCC[C@@H]1C(=O)N[C@@H](Cc1ccccc1)C(=O)N[C@@H](Cc1cnc[nH]1)C(=O)N[C@@H](CC1CCCCC1)[C@@H](O)CC(=O)N[C@@H](CC(C)C)C(=O)N[C@@H](Cc1ccccc1)C(N)=O`, the IC50 was found to be 0.5 nM. This IC50 lies about 28-fold lower than the previous one.

Regarding `CC(=O)N[C@@H](Cc1cnc[nH]1)C(=O)N1CCC[C@@H]1C(=O)N[C@@H](Cc1ccccc1)C(=O)N[C@H](C(=O)N[C@@H](CC1CCCCC1)[C@@H](O)CC(=O)N[C@@H](CC(C)C)C(=O)N[C@@H](Cc1ccccc1)C(N)=O)C(C)C`, the 50% inhibitory concentration (IC50) stood at 15 nM.

The test system of the next assay is Rattus norvegicus. Nature of the assay: Compound evaluated for decrease in mean arterial pressure at a minimal dose of 3 ug/kg in rats. The assay is classed as functional, Artery.
For the compound `CC(=O)N[C@@H](Cc1c[nH]cn1)C(=O)N1CCC[C@H]1C(=O)N[C@@H](Cc1ccccc1)C(=O)N[C@H](C(=O)N[C@@H](CC(C)C)[C@@H](O)CC(=O)N[C@@H](CC(C)C)C(=O)N[C@@H](Cc1ccccc1)C(N)=O)C(C)C`, the Decrease came out at 4.9%.
